Experimental findings from ChEMBL document CHEMBL2311413, “N-cinnamoylated chloroquine analogues as dual-stage antimalarial leads” (J Med Chem, 2013) are described below.

Activity calls are given as the source filed them. The calls are words filed in the database; no cut-off is given here. Bounds are passed on as bounds.

For data set [1], the system named is Plasmodium berghei. Description: Antiplasmodial activity against Plasmodium berghei liver stage form transfected in human Huh-7 cells assessed as cell viability after 48 hrs by luciferase reporter gene assay. The conditions noted are these: Huh-7, 48 h. It counts as functional, organism-based.
Data set [2] can be described thus: Inhibition of beta-hematin formation at 0.1 to 1 mM after 48 hrs relative to control. The data set is classed as functional. An outline of the steps:
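Compounds in DMSO, 0.1−1 mM, added in triplicate to hemin chloride in DMSO (5.2 mg/mL). Formation started with 0.2 M acetate buffer pH 4.4, then 37 °C for 48 h. After centrifugation, pellet washed four times with DMSO and dissolved in 0.2 M NaOH, diluted 1:6 in 0.1 M NaOH, absorbance at 405 nm. Water and DMSO as negative controls.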

Data set [3] has as its system Plasmodium falciparum. The experiment in a line: Antiplasmodial activity against CQ-resistant Plasmodium falciparum 3D7 blood stage form after 48 hrs by FACSort cytometry. It counts as functional, organism-based. As to conditions: 3D7, 48 h.
In data set [4] the test system is Plasmodium falciparum. The experiment in a line: Antiplasmodial activity against CQ-resistant Plasmodium falciparum W2 blood stage form after 48 hrs by FACSort cytometry. It counts as functional, organism-based. As to conditions: W2, 48 h.
In data set [5] the test system is Mus musculus. The experiment in a line: Toxicity in Plasmodium berghei infected Swiss Webster mouse at 10 to 100 mg/kg, ip bid administered for 4 days by Giemsa staining method. The data set is classed as organism-based. On the set-up: dose 10-100 mg/kg, route intraperitoneal. The conditions noted are these: in vivo, 96 h. The essentials: (§1)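 Female Swiss Webster mice (n = 5) infected ip with 10^6 P. berghei-infected erythrocytes. Treatment began 2 h later: ip 10, 30 or 100 mg/kg twice daily for 4 days. Chloroquine control at 3, 10 and 30 mg/kg ip twice daily. Daily checks for toxicity and for parasitemia on Giemsa-stained blood smears; survival followed over time.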

Data set [6] deals with Plasmodium berghei. The experiment in a line: Antimalarial activity against Plasmodium berghei infected in Swiss Webster mouse assessed as increase in survival time at 100 mg/kg, ip bid administered for 4 days by Giemsa staining method relative to untreated control. The data set is classed as functional. The conditions noted are these: route intraperitoneal. An outline of the steps: (§2)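 Female Swiss Webster mice (n = 5) infected ip with 10^6 P. berghei-infected erythrocytes. Dosing began 2 h later by ip injection twice daily for 4 days; chloroquine control at 3, 10, 30 mg/kg ip twice daily. Mice checked daily for toxicity and parasitemia (Giemsa-stained blood smears). Survival after treatment start compared with untreated controls.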

Data set [7] concerns Plasmodium berghei. The experiment in a line: Antimalarial activity against Plasmodium berghei infected in Swiss Webster mouse assessed as increase in survival time at 10 mg/kg, ip bid administered for 4 days by Giemsa staining method relative to untreated control. It counts as functional. The essentials:
as §2

Data set [8] has as its system Plasmodium berghei. The experiment in a line: Antimalarial activity against Plasmodium berghei infected in Swiss Webster mouse assessed as increase in survival time at 30 mg/kg, ip bid administered for 4 days by Giemsa staining method relative to untreated control. The data set is classed as functional. The essentials: as §2
In a further data set the test system is Huh-7. The experiment in a line: Cytotoxicity against human HuH7 cells assessed as cell viability by AlamarBlue assay. It counts as cell-based. The essentials: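 Huh-7 human hepatoma cells grown in RPMI 1640 with 10% FCS, nonessential amino acids, glutamine and 10 mM HEPES pH 7, 37 °C, 5% CO2; 1.2 × 10^4 cells/well seeded the day before. Compound added ~1 h before P. berghei sporozoite infection and renewed at 24 h. Viability read by AlamarBlue per manufacturer's protocol at 48 h post-infection.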

In data set [9] the test system is Mus musculus. The experiment in a line: Toxicity in Plasmodium berghei infected Swiss Webster mouse at 100 mg/kg, ip bid administered for 4 days by Giemsa staining method. Further details: dose 100 mg/kg, route intraperitoneal. It counts as organism-based. As to conditions: in vivo, 96 h. The essentials:
as §1

As to `CCN(CC)CCCC(C)Nc1ccnc2cc(Cl)ccc12` (stereo not drawn) [CHLOROQUINE], the IC50 in the data set on Plasmodium berghei [1] was 15900 nM. This compound also had an inhibition in data set [2] of more than 75%.

Regarding `O=C(/C=C/c1cccc(F)c1)NCCCNc1ccnc2cc(Cl)ccc12`, the figures for the IC50 in the data set on Plasmodium falciparum [3] and in the data set on Plasmodium falciparum [4] were 138 nM and 73.3 nM, respectively.

Take `O=C(/C=C/c1ccc(Br)cc1)NCCCCNc1ccnc2cc(Cl)ccc12`: the values for the IC50 with Plasmodium berghei [1], in the data set on Plasmodium falciparum [3] and in the data set with Plasmodium falciparum [4] were 2280 nM, 28.8 nM and 18.2 nM, respectively. In data set [2], this compound showed an inhibition of more than 75%.

For `O=C(/C=C/c1ccc([N+](=O)[O-])cc1)NCCCNc1ccnc2cc(Cl)ccc12`, the IC50 in the data set on Plasmodium falciparum [3] was 52.5 nM; in the data set with Plasmodium falciparum [4], 23.7 nM. The inhibition in data set [2] is 50%.

In the case of `Nc1ccc(/C=C/C(=O)NCCCNc2ccnc3cc(Cl)ccc23)cc1`, the IC50 came out at 135 nM in the data set on Plasmodium falciparum [3] and 79.8 nM with Plasmodium falciparum [4].

Regarding `O=C(/C=C/c1cccc(F)c1)NCCCCNc1ccnc2cc(Cl)ccc12`, the IC50 in the data set on Plasmodium berghei [1] was 1130 nM; in the data set with Plasmodium falciparum [3], 50.9 nM; in the data set with Plasmodium falciparum [4] it was 34.1 nM. The compound further showed an inhibition in data set [2] of 50%.

For the compound `O=C(/C=C/c1cccc([N+](=O)[O-])c1)NCCCCNc1ccnc2cc(Cl)ccc12`, the IC50 in the data set with Plasmodium falciparum [3] worked out at 42.1 nM; in the data set on Plasmodium falciparum [4], 26.2 nM.

For `COc1ccc(/C=C/C(=O)NCCCCCNc2ccnc3cc(Cl)ccc23)cc1`, the IC50 turned out to be 2270 nM with Plasmodium berghei [1] and 50.3 nM with Plasmodium falciparum [4].

In the case of `COc1ccc(/C=C/C(=O)NCCCCNc2ccnc3cc(Cl)ccc23)cc1`, the Activity result in the data set on Mus musculus [5] and in the data set on Huh-7 was “Non-toxic” in each case. Moreover, the Survival with Plasmodium berghei [6] was found to be 2 days. For the same compound, the result in the data set on Plasmodium berghei [7] and with Plasmodium berghei [8] was inactive. In addition, the IC50 with Plasmodium berghei [1] came to 2860 nM; in the data set with Plasmodium falciparum [3], 30.6 nM; with Plasmodium falciparum [4], 20 nM. The compound further had an inhibition in data set [2] of 50%.

As to `COc1ccc(/C=C/C(=O)OCCCCNc2ccnc3cc(Cl)ccc23)cc1`, the IC50 with Plasmodium berghei [1] turned out to be 6470 nM; in the data set on Plasmodium falciparum [4], 122 nM. In data set [2], this compound yielded an inhibition of 50%.

In the case of `O=C(/C=C/c1ccc([N+](=O)[O-])cc1)NCCCCNc1ccnc2cc(Cl)ccc12`, the IC50 with Plasmodium falciparum [3] was 48.9 nM; with Plasmodium falciparum [4], 23.5 nM. In data set [2], this compound came in with an inhibition of more than 75%.

Consider `C[C@@H]1CC[C@H]2[C@@H](C)C(=O)O[C@@H]3O[C@@]4(C)CC[C@@H]1[C@]32OO4` [ARTEMISININ], for which the IC50 with Plasmodium falciparum [3] was 23.5 nM; in the data set on Plasmodium falciparum [4], 9.5 nM. In [2], the inhibition was less than 50%.

As to `CC(C)c1ccc(/C=C/C(=O)NCCCNc2ccnc3cc(Cl)ccc23)cc1`, the IC50 with Plasmodium falciparum [3] is 50.3 nM; with Plasmodium falciparum [4], 38 nM.

As to `COc1ccc(/C=C/C(=O)NCCCCNc2ccnc3cc(Cl)ccc23)cc1OC`, the Activity entry with Huh-7 is listed as “Non-toxic”. Also, the IC50 was determined as 4050 nM with Plasmodium berghei [1] and 111 nM in the data set on Plasmodium falciparum [4].

Consider `COc1ccc(/C=C/C(=O)NCCCNc2ccnc3cc(Cl)ccc23)cc1`, for which the IC50 in the data set on Plasmodium berghei [1] stood at 4020 nM; in the data set with Plasmodium falciparum [3] it was 49.5 nM; in the data set with Plasmodium falciparum [4], 55.1 nM.

As for `O=C(/C=C/c1cccc([N+](=O)[O-])c1)NCCCNc1ccnc2cc(Cl)ccc12`, the IC50 in the data set on Plasmodium falciparum [3] is 52.7 nM; in the data set on Plasmodium falciparum [4], 50.3 nM. The compound further displayed an inhibition in [2] of 50%.

Turning to `O=C(/C=C/c1ccc(Cl)cc1)NCCCCNc1ccnc2cc(Cl)ccc12`, the Activity entry in the data set with Mus musculus [9] is “Toxic”. The Survival with Plasmodium berghei [7] (route intraperitoneal) and with Plasmodium berghei [8] (route intraperitoneal) was 2 days throughout. Moreover, the IC50 in the data set with Plasmodium berghei [1] was 1440 nM; in the data set on Plasmodium falciparum [3], 26.2 nM; with Plasmodium falciparum [4] it was 11.6 nM. Besides, the inhibition in [2] was 50%.

`O=C(/C=C/c1ccccc1[N+](=O)[O-])NCCCNc1ccnc2cc(Cl)ccc12`: the IC50 with Plasmodium falciparum [3] turned out to be 64.2 nM; with Plasmodium falciparum [4] it was 52.1 nM. In data set [2], this compound had an inhibition of 50%.

In the case of `CC(C)c1ccc(/C=C/C(=O)NCCCCN2CCOCC2)cc1`, the IC50 with Plasmodium berghei [1] and in the data set on Plasmodium falciparum [4] was more than 10000 nM throughout.

For the compound `O=C(/C=C/c1ccc(Br)cc1)NCCCNc1ccnc2cc(Cl)ccc12`, the IC50 in the data set with Plasmodium falciparum [3] is 50 nM; in the data set with Plasmodium falciparum [4], 38.2 nM.

Take `Cc1ccc(/C=C/C(=O)NCCCNc2ccnc3cc(Cl)ccc23)cc1`: the IC50 is 55.9 nM in the data set on Plasmodium falciparum [3] and 47.4 nM with Plasmodium falciparum [4].

As for `O=C(/C=C/c1ccc(Cl)cc1)NCCCCCNc1ccnc2cc(Cl)ccc12`, the IC50 worked out at 1620 nM in the data set with Plasmodium berghei [1] and 25.1 nM in the data set with Plasmodium falciparum [4].

As to `O=C(/C=C/c1ccc(F)cc1)NCCCNc1ccnc2cc(Cl)ccc12`, the values for the IC50 in the data set on Plasmodium falciparum [3] and in the data set on Plasmodium falciparum [4] were 47.7 nM and 46.7 nM, respectively.

For `CN(C)c1ccc(/C=C/C(=O)NCCCCNc2ccnc3cc(Cl)ccc23)cc1`, the IC50 in the data set on Plasmodium falciparum [4] was found to be 25.8 nM. The compound also displayed an inhibition in data set [2] of 50%.

As to `O=C(/C=C/c1ccc(F)cc1)NCCCCNc1ccnc2cc(Cl)ccc12`, the IC50 in the data set with Plasmodium berghei [1] was found to be 1420 nM; with Plasmodium falciparum [3] it was 39.9 nM; with Plasmodium falciparum [4], 19.7 nM. The inhibition in data set [2] came out at 50%.

Regarding `O=C(/C=C/c1ccccc1)NCCCCNc1ccnc2cc(Cl)ccc12`, the IC50 in the data set on Plasmodium berghei [1] was 1060 nM; in the data set with Plasmodium falciparum [3] it was 62.9 nM; with Plasmodium falciparum [4] it was 46.6 nM.

With `O=C(/C=C/c1ccccc1[N+](=O)[O-])NCCCCNc1ccnc2cc(Cl)ccc12`, the values for the IC50 with Plasmodium berghei [1], in the data set with Plasmodium falciparum [3] and with Plasmodium falciparum [4] were 1090 nM, 56.9 nM and 38.3 nM, respectively. For the same compound, the inhibition in [2] came out at 50%.

For the compound `O=C(/C=C/c1ccc(Cl)cc1)NCCCNc1ccnc2cc(Cl)ccc12`, the IC50 is 46.5 nM in the data set with Plasmodium falciparum [3] and 41.6 nM with Plasmodium falciparum [4]. The compound further came in with an inhibition in data set [2] of 50%.

Take `O=C(/C=C/c1ccccc1)NCCCNc1ccnc2cc(Cl)ccc12`: the values for the IC50 in the data set with Plasmodium falciparum [3] and with Plasmodium falciparum [4] were 141 nM and 74.8 nM, respectively.

In the case of `Nc1ccc(/C=C/C(=O)NCCCCNc2ccnc3cc(Cl)ccc23)cc1`, the IC50 in the data set on Plasmodium falciparum [3] was 78.1 nM; in the data set with Plasmodium falciparum [4], 58.8 nM.

As to `CC(C)c1ccc(/C=C/C(=O)NCCCCNc2ccnc3cc(Cl)ccc23)cc1`, the Activity entry with Mus musculus [9] was “Toxic”. For the same compound, the outcome with Plasmodium berghei [7] and in the data set with Plasmodium berghei [8] was inactive. The IC50 in the data set with Plasmodium berghei [1] was 2500 nM; in the data set with Plasmodium falciparum [3], 15.6 nM; with Plasmodium falciparum [4], 11 nM. The inhibition in data set [2] amounted to 50%.

On to `Cc1ccc(/C=C/C(=O)NCCCCNc2ccnc3cc(Cl)ccc23)cc1`, for which the results for the half-inhibitory concentration (IC50) in the data set on Plasmodium berghei [1], in the data set on Plasmodium falciparum [3] and with Plasmodium falciparum [4] were 2360 nM, 24.2 nM and 16.9 nM, respectively.

For the compound `COc1ccc(/C=C/C(=O)NCCCCNc2ccncc2)cc1`, the IC50 in the data set with Plasmodium berghei [1] and in the data set on Plasmodium falciparum [4] was more than 10000 nM throughout.

In the case of `CC(C)c1ccc(/C=C/C(=O)NCCCCCNc2ccnc3cc(Cl)ccc23)cc1`, in the data set on Plasmodium falciparum [4], it took 31.5 nM to reach half-maximal inhibition (IC50). In [2], this compound yielded an inhibition of 50%.

Take `COc1ccc(/C=C/C(=O)NCCCC(C)Nc2cc(OC)cc3cccnc23)cc1` (stereo not drawn): the values for the IC50 in the data set on Plasmodium berghei [1] and with Plasmodium falciparum [4] were 2350 nM and more than 10000 nM, respectively.

With `COc1cc(NC(C)CCCN)c2ncccc2c1` (stereo not drawn) [PRIMAQUINE], in the data set on Plasmodium berghei [1], the IC50 worked out at 7500 nM.

Consider `CC(C)c1ccc(/C=C/C(=O)NCCCCNc2ccnc3ccccc23)cc1`, for which it took 115 nM to reach half-maximal inhibition in the data set with Plasmodium falciparum [4] (IC50).
